Test results: ChEMBL document CHEMBL2203006, “Design, synthesis and pharmacological evaluation of 4-(piperazin-1-yl methyl)-N₁-arylsulfonyl indole derivatives as 5-HT₆ receptor ligands” (Bioorg Med Chem Lett, 2012)
The source made the active and inactive calls. The rule behind the calls is not given here.

Experiments:
[1] = target: Sodium-dependent dopamine transporter (Homo sapiens) (UniProt Q01959); assay: Inhibition of DAT at 1 uM by radioligand displacement assay
Procedure, shortened: (§1)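 Single-concentration screen at 1 µM. Percent inhibition was measured by competitive displacement of each target's radioligand.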

[2] = target: T1, 5-hydroxytryptamine receptor 3A (Homo sapiens) (UniProt P46098); assay: Inhibition of 5HT3 receptor at 1 uM by radioligand displacement assay; procedure, shortened: as §1
T1 sequence (whole entry): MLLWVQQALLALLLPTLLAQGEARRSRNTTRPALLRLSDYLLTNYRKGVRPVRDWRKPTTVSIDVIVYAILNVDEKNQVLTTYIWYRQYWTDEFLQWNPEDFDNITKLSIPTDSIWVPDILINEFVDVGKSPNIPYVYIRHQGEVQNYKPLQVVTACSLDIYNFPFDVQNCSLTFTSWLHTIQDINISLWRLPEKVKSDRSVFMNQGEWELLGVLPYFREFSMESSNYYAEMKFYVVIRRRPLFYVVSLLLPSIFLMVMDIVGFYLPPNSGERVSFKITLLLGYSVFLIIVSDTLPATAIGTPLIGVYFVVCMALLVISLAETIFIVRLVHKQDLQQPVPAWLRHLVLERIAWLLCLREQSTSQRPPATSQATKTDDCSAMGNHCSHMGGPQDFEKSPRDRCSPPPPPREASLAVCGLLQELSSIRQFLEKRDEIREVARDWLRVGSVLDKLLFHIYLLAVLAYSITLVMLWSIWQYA

[3] = target: T2, Alpha-1B adrenergic receptor (Homo sapiens) (UniProt P35368); assay: Inhibition of adrenergic alpha1B receptor at 1 uM by radioligand displacement assay; procedure, shortened: as §1
T2 sequence (whole entry): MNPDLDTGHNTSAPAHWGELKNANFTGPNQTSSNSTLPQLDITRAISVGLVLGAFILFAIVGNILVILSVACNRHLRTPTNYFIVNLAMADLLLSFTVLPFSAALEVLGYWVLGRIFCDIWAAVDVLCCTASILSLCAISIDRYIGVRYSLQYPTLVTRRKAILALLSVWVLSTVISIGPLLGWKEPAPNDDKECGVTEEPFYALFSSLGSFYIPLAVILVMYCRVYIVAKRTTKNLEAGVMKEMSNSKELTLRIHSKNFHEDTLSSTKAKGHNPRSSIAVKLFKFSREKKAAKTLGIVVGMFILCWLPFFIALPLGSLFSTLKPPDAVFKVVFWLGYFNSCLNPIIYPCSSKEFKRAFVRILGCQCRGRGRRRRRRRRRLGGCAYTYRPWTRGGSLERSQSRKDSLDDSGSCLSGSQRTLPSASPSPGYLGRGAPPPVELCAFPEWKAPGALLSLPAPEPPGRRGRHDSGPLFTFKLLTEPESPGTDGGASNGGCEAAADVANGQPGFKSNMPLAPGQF

[4] = target: 5-hydroxytryptamine receptor 2A (Homo sapiens) (UniProt P28223); assay: Inhibition of 5HT2A receptor at 1 uM by radioligand displacement assay; procedure, shortened: as §1
[5] = target: Sodium-dependent noradrenaline transporter (Homo sapiens) (UniProt P23975); assay: Inhibition of NET at 1 uM by radioligand displacement assay; procedure, shortened: as §1
[6] = target: D(3) dopamine receptor (Homo sapiens) (UniProt P35462); assay: Inhibition of dopamine D3 receptor at 1 uM by radioligand displacement assay; procedure, shortened: as §1
[7] = target: hERG (KCNH2) (Homo sapiens, UniProt Q12809); assay: Inhibition of human ERG at 1 uM by radioligand displacement assay; procedure, shortened: as §1
[8] = target: Sodium-dependent serotonin transporter (Homo sapiens) (UniProt P31645); assay: Inhibition of SERT at 1 uM by radioligand displacement assay; procedure, shortened: as §1
[9] = target: Histamine H1 receptor (Homo sapiens) (UniProt P35367); assay: Inhibition of histamine H1 receptor at 1 uM by radioligand displacement assay; procedure, shortened: as §1
[10] = target: D(2) dopamine receptor (Homo sapiens) (UniProt P14416); assay: Inhibition of dopamine D2 receptor at 1 uM by radioligand displacement assay; procedure, shortened: as §1
[11] = Drug metabolism in Wistar rat liver microsomes at 2.5 uM after 0.5 hrs; format: ADME, Microsome; details: read-out: Drug metabolism
[12] = Oral bioavailability in Wistar rat at 10 mg/kg; format: ADME, organism-based; details: in vivo
Procedure, shortened: (§2)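 Fasted male Wistar rats were dosed orally at 10 mg/kg in water for injection (10 mL/kg). Parameters come from the plasma concentration-time profile.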

[13] = Ratio of drug level in brain to plasma at steady state in Wistar rat at 10 mg/kg, po after 1 hr; format: ADME, organism-based; design: dose 10 mg/kg, route oral; details: read-out: BPR
[14] = target: T3, 5-hydroxytryptamine receptor 6 (Homo sapiens, UniProt P50406); assay: Antagonist activity at recombinant human 5HT6 receptor expressed in CHO cells assessed as inhibition of 5HT-stimulated cAMP accumulation after 4 hrs by luciferase reporter gene assay; format: functional, cell-based
Procedure, shortened: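 Functional antagonism measured in a non-radioactive CHO cell-based assay as inhibition of 5-HT-stimulated cAMP accumulation. IC50 was derived from this inhibition, and Kb values were determined in the same cell-based format. IC50 and Kb are each the mean of two experiments.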

[15] = Half life in Wistar rat at 10 mg/kg, po; format: ADME, organism-based; design: dose 10 mg/kg, route oral; details: in vivo; procedure, shortened: as §2
[16] = target: T3, 5-hydroxytryptamine receptor 6; assay: Antagonist activity at recombinant human 5HT6 receptor expressed in CHO cells assessed as inhibition of 5HT-stimulated cAMP accumulation after 4 hrs by luciferase reporter gene assay relative to control; format: functional, cell-based
[17] = Cmax in Wistar rat at 10 mg/kg, po; format: ADME, organism-based; design: dose 10 mg/kg, route oral; details: in vivo; procedure, shortened: as §2
[18] = AUCt in Wistar rat at 10 mg/kg, po; format: ADME, organism-based; design: dose 10 mg/kg, route oral; details: plasma; procedure, shortened: as §2
[19] = tested on: Rattus norvegicus; assay: Cognitive enhancing effect in Wistar rat assessed as reversal of time delay-induced memory deficit at 10 mg/kg, po after 60 mins by object recognition test; format: functional, organism-based; design: dose 10 mg/kg
Procedure, shortened: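 Object recognition task in rats. Drug or vehicle (PEG 400 50% v/v, 1 mL/kg) was given orally 60 min before testing, at 10 mg/kg. n = 6–9 per group.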

[20] = Clearance in Wistar rat at 5 to 10 mg/kg, iv; format: ADME, organism-based; design: dose 5-10 mg/kg, route intravenous; details: in vivo
Procedure, shortened: (§3)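 Fasted male Wistar rats were dosed intravenously in water for injection at 2 mL/kg. Parameters come from the plasma profile.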

[21] = Apparent volume of distribution in Wistar rat at 5 to 10 mg/kg, iv; format: ADME, organism-based; design: dose 5-10 mg/kg, route intravenous; details: in vivo, read-out: Vz; procedure, shortened: as §3
[22] = Drug metabolism in human liver microsomes at 2.5 uM after 0.5 hrs; format: ADME, Microsome; details: read-out: Drug metabolism
[23] = Half life in Wistar rat at 5 to 10 mg/kg, iv; format: ADME, organism-based; design: dose 5-10 mg/kg, route intravenous; details: in vivo; procedure, shortened: as §3
[24] = target: Cytochrome P450 2D6 (Homo sapiens, UniProt P10635); assay: Inhibition of CYP2D6 in human liver microsomes using dextromethorphan as substrate after 10 mins in presence of NADPH; format: ADME, Microsome
[25] = Tmax in Wistar rat at 10 mg/kg, po; format: ADME, organism-based; design: dose 10 mg/kg, route oral; details: in vivo; procedure, shortened: as §2
[26] = target: T3, 5-hydroxytryptamine receptor 6; assay: Displacement of [3H]-LSD from cloned human 5HT6 receptor expressed in HEK293 cells; format: cell-based
Procedure, shortened: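 Human recombinant 5-HT6 receptor expressed in HEK293 cells. Radioligand [3H]-LSD (60–80 Ci/mmol) at 1.5 nM final. Methiothepin mesylate defined non-specific binding and served as reference. Ki values are the average of duplicate determinations, run under a contract lab's standard protocol.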

[27] = target: Cytochrome P450 3A4 (Homo sapiens, UniProt P08684); assay: Inhibition of CYP3A4 in human liver microsomes using midazolam as substrate after 5 mins in presence of NADPH; format: ADME, Microsome

D(2) dopamine receptor (Homo sapiens), sequence (P14416 whole entry): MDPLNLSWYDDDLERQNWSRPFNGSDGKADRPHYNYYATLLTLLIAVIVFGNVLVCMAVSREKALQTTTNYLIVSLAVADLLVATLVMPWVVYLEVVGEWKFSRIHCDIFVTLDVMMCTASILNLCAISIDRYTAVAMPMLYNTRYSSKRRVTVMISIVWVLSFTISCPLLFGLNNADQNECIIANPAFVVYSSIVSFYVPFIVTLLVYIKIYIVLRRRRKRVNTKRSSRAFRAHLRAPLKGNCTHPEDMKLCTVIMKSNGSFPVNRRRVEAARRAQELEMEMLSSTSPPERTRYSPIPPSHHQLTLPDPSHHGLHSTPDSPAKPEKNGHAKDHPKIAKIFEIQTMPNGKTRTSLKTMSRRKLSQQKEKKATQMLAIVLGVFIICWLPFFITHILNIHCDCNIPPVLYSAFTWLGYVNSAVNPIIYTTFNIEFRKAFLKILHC
Histamine H1 receptor (Homo sapiens), sequence (P35367 whole entry): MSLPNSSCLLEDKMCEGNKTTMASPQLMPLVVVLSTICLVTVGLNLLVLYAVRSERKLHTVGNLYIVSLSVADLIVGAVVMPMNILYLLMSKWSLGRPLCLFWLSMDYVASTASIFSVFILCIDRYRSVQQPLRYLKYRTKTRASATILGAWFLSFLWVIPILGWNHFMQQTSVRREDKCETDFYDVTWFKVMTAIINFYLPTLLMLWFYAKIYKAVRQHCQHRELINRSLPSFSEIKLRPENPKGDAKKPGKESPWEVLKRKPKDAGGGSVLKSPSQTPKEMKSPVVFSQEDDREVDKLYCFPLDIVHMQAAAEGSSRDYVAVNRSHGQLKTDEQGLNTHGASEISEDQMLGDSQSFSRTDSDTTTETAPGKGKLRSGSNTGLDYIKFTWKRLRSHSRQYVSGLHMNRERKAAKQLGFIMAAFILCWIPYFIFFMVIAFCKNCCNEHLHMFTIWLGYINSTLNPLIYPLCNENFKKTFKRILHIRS
Sodium-dependent dopamine transporter (Homo sapiens), sequence (Q01959 whole entry): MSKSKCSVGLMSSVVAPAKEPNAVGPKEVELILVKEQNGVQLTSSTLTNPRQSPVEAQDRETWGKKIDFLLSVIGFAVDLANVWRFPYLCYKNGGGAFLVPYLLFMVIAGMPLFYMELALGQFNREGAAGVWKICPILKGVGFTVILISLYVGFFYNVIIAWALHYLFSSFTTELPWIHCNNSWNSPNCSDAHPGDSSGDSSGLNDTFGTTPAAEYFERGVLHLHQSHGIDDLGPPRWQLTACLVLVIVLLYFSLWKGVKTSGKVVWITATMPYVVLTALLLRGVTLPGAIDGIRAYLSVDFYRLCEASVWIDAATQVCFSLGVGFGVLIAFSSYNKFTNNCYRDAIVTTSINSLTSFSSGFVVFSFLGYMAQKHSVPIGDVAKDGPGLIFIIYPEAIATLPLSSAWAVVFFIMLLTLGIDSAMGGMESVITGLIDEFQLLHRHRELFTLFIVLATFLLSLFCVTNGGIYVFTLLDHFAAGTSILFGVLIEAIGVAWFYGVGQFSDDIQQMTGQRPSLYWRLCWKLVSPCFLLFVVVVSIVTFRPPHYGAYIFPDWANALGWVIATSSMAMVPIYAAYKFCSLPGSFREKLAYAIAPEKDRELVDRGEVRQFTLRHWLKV
D(3) dopamine receptor (Homo sapiens), sequence (P35462 whole entry): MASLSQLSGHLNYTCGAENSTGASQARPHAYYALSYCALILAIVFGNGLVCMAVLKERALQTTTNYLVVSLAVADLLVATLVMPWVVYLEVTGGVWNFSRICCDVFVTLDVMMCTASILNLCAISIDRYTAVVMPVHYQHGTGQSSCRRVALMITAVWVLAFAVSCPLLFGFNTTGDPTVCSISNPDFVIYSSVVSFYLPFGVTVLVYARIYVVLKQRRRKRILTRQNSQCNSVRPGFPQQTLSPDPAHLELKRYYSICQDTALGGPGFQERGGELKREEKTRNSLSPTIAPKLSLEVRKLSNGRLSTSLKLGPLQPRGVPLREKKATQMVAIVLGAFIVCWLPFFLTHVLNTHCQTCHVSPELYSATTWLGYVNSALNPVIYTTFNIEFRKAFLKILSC
hERG (KCNH2), sequence (Q12809 whole entry): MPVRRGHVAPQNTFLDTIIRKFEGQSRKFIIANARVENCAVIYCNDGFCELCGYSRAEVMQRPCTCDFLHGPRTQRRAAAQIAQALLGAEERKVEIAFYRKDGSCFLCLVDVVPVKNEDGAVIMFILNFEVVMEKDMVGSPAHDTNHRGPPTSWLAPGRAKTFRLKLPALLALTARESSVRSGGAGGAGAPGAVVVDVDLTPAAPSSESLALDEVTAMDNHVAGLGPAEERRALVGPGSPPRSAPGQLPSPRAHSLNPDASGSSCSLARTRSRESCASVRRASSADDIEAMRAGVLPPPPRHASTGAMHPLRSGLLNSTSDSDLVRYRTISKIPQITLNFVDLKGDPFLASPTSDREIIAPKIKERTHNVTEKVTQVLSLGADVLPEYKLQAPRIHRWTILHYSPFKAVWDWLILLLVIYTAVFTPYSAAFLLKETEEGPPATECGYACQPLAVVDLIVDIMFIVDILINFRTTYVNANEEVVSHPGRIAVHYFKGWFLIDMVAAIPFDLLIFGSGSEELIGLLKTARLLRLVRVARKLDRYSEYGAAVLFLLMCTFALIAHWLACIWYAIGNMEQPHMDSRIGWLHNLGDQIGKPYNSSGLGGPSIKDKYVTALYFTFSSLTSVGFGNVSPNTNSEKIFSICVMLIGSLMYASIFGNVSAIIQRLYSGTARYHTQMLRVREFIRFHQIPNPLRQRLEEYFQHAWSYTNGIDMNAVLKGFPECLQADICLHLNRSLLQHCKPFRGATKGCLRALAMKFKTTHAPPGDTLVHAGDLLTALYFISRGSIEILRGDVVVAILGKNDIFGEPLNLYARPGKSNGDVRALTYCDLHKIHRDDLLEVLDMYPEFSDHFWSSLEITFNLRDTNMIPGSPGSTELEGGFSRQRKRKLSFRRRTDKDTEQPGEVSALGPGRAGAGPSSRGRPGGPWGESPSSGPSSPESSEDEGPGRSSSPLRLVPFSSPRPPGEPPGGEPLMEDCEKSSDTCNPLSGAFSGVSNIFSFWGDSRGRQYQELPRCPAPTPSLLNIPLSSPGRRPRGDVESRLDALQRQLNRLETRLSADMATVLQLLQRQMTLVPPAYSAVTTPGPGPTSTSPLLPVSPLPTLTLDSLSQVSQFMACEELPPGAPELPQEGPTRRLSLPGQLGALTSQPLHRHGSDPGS
T3 sequence (P50406 whole entry): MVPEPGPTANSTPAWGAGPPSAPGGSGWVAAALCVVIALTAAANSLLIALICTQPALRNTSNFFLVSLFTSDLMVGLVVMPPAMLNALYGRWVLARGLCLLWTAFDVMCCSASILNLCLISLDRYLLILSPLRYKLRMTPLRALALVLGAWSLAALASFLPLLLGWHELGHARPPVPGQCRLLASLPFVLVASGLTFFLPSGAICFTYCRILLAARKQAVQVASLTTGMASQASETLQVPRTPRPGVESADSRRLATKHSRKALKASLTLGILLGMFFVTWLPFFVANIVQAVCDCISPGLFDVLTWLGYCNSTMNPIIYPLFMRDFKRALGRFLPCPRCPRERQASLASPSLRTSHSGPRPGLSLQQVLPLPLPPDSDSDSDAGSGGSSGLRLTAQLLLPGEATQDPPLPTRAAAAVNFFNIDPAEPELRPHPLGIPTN
5-hydroxytryptamine receptor 2A (Homo sapiens), sequence (P28223 whole entry): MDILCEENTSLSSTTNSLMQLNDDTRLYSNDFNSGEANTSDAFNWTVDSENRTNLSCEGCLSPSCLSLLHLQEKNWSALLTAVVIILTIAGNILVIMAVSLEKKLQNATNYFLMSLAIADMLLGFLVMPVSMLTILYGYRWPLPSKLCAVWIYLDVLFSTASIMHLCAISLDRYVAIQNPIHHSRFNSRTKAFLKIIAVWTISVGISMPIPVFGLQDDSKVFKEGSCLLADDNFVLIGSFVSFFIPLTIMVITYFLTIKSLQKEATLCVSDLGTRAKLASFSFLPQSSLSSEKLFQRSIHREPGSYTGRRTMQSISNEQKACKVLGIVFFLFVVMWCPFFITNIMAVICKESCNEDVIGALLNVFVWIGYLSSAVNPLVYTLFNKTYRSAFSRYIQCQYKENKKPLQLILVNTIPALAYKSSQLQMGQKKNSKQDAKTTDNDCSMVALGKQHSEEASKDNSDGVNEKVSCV
Sodium-dependent noradrenaline transporter (Homo sapiens), sequence (P23975 whole entry): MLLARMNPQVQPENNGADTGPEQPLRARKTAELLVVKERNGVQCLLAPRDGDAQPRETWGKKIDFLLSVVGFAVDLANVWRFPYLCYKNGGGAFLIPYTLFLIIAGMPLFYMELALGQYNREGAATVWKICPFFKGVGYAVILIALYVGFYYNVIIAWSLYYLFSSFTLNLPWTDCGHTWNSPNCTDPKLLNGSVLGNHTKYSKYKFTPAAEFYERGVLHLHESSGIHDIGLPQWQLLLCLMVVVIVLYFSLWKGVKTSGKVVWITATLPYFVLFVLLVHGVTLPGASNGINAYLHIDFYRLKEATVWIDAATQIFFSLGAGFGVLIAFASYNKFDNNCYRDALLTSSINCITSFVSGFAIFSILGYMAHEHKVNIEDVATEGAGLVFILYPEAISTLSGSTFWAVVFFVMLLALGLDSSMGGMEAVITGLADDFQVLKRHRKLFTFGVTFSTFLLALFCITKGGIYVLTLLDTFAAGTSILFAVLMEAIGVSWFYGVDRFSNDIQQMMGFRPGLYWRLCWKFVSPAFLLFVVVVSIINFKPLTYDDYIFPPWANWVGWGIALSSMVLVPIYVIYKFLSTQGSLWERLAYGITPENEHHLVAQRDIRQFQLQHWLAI

| SMILES | inhibition [1] [%] | inhibition [2] [%] | inhibition [3] [%] | inhibition [4] [%] | inhibition [5] [%] | inhibition [6] [%] | inhibition [8] [%] | inhibition [9] [%] | inhibition [10] [%] | metabolised at 0.5 h, 2.5 µM [11] [%] | bioavailability [12] [%] | IC50 [14] [nM] | Kb [14] [nM] | Imax [16] [%] | Cmax [17] [ng/mL] | AUC(0-t) [18] [ng·h/mL] | clearance [20] [mL/min/kg] | Vd [21] [L/kg] | metabolised at 0.5 h, 2.5 µM [22] [%] | inhibition at 1 µM [7] [%] | also measured |
| --- | --- | --- | --- | --- | --- | --- | --- | --- | --- | --- | --- | --- | --- | --- | --- | --- | --- | --- | --- | --- | --- |
| CN1CCN(Cc2cccc3c2c(Br)cn3S(=O)(=O)c2ccccc2)CC1 | 3.53 | 8.93 | 2.17 | 19.3 | 6.78 | 35.7 | 5.27 | 2.38 | 5.01 |  |  |  |  |  |  |  |  |  |  | 23 |  |
| CN1CCN(Cc2cccc3c2c(Cl)cn3S(=O)(=O)c2cccc(Cl)c2)CC1 | 20.4 | 19.9 | 0.78 | 17.7 | 13.5 | 28.5 | 1.51 | 9.33 | 12.9 |  |  |  |  |  |  |  |  |  |  | 20.2 |  |
| O=S(=O)(c1ccccc1Br)n1ccc2c(CN3CCNCC3)cccc21 | 5.23 | 18 | 1.13 | 18.7 | 6.28 | 8.31 | 8.47 | 9.82 | 12.8 |  |  |  |  |  |  |  |  |  |  | 24.5 | Ki [26]: 2.82 nM |

Continued, in another order:

| inhibition [1] [%] | inhibition [2] [%] | inhibition [3] [%] | inhibition [4] [%] | inhibition [5] [%] | inhibition [6] [%] | inhibition [8] [%] | inhibition [9] [%] | inhibition [10] [%] | metabolised at 0.5 h, 2.5 µM [11] [%] | bioavailability [12] [%] | IC50 [14] [nM] | Kb [14] [nM] | Imax [16] [%] | Cmax [17] [ng/mL] | AUC(0-t) [18] [ng·h/mL] | clearance [20] [mL/min/kg] | Vd [21] [L/kg] | metabolised at 0.5 h, 2.5 µM [22] [%] | SMILES | inhibition at 1 µM [7] [%] | also measured |
| --- | --- | --- | --- | --- | --- | --- | --- | --- | --- | --- | --- | --- | --- | --- | --- | --- | --- | --- | --- | --- | --- |
| 3.66 | 18.8 | 2.26 | 24 | 10.8 | 27.8 | 4.62 | 9.48 | 11.1 | 100 | 29 | 135 | 0.59 | 100 | 60 | 217 | 220 | 32.6 | 90 | CN1CCN(Cc2cccc3c2ccn3S(=O)(=O)c2ccccc2Br)CC1 | 15.8 | Kp at 1 h [13]: 20.3; half-life [15]: 3.17 h; Activity [19]: Active; half-life [23]: 1.76 h; IC50 [24]: 19500 nM; Tmax [25]: 1.83 h |
| 3.92 | 6.73 | 0.99 | 10.9 | 10.2 | 22.6 | 2.85 | 10.1 | 7.26 | 100 | 2 | 234 | 1.02 | 99 | 7.6 | 23 | 152 | 19.4 | 47 | CN1CCN(Cc2cccc3c2ccn3S(=O)(=O)c2ccccc2)CC1 | 21.1 | Ki [26]: 3.24 nM; half-life [23]: 1.53 h; IC50 [24]: 16800 nM; Tmax [25]: 1.08 h; IC50 [27]: 30500 nM |
